Data on ten compounds can be found in ChEMBL document CHEMBL1130108, “Synthesis of nonhydrolyzable analogues of thiazole-4-carboxamide and benzamide adenine dinucleotide containing fluorine atom at the C2' of adenine nucleoside: induction of K562 differentiation and inosine monophosphate dehydrogenase inhibitory activity” (J Med Chem, 1997).

The subject of experiment [1] is K562. Put plainly: Antiproliferative activity against K562 erythroid leukemic cells was determined. It counts as functional, cell-based. The settings on record: Homo sapiens.
Experiment [2] concerns K562. As to the kind of experiment: The concentration used to induce differentiation in K562 cells. It counts as functional, cell-based. As to conditions: Homo sapiens; call rule not given here. An outline of the steps: (§1)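 K562 erythroleukemia cells incubated with analogue; differentiation scored as fraction of benzidine-positive cells; percent benzidine-positive cells normalized by dividing by the analogue concentration applied.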

The target of experiment [3] is Inosine-5'-monophosphate dehydrogenase 2 (Homo sapiens, UniProt P12268). As to the kind of experiment: The compound was assayed to determine the inhibitory activity against human Inosine-5'-monophosphate dehydrogenase 2.
Experiment [4] has as its system K562. Put plainly: The concentration used. The format is functional, cell-based. As to conditions: Homo sapiens. An outline of the steps:
as §1

A short description of experiment [5]: Percentage of benzidine positive cells is divided by the concentration used. It counts as functional. The arrangement: unit not given here. An outline of the steps:
as §1

In experiment [6] the test system is K562. As to the kind of experiment: The ability to induce differentiation in K562 cells was estimated by determining the fraction of benzidine positive cells converted following incubation with the compound. The format is functional, Homo sapiens. An outline of the steps: as §1
The subject of experiment [7] is K562. Put plainly: Antiproliferative activity against K562 erythroid leukemic cells was determined; NE=no effect. It counts as functional, cell-based, Homo sapiens.

A word on the IC50: it is the concentration at which inhibition is half-maximal.

SMILES strings stand for the structures. Values joined by “and” are separate entries in the source; they are usually repeats but may differ in a detail not shown here. Equal entries are not always repeated.

As to `NC(=O)c1cccc([C@@H]2O[C@H](COP(=O)(O)CP(=O)(O)OC[C@@H]3O[C@H](n4cnc5c(N)ncnc54)[C@@H](O)[C@H]3O)[C@@H](O)[C@H]2O)c1`, the IC50 is 68 µM in the experiment with K562 [1] and 0.8 µM in experiment [3]. The Concentration is 15 µM with K562 [2]; 60 µM with K562 [4]; 0.6 and 0.8 in experiment [5].

Take `NC(=O)c1csc([C@H]2O[C@@H](COP(=O)(O)OP(=O)(O)OC[C@H]3O[C@@H](n4cnc5c(N)ncnc54)[C@H](O)[C@@H]3O)[C@H](O)[C@@H]2O)n1`: the IC50 with K562 [1] amounted to 3.7 µM. The Concentration with K562 [2] is 15 µM. For the same compound, the Positive cells in the experiment with K562 [6] was 70%.

On to `NC(=O)c1csc([C@@H]2O[C@H](COP(=O)(O)OP(=O)(O)OC[C@@H]3O[C@H](n4cnc5c(N)ncnc54)[C@@H](O)[C@H]3F)[C@@H](O)[C@H]2O)n1`, for which the half-inhibitory concentration (IC50) was determined as 3.2 µM in the experiment on K562 [1] and 0.7 µM in experiment [3]. Moreover, the Concentration in the experiment on K562 [2] is 2.5 µM; in experiment [5], 10.4. Besides, in the experiment with K562 [6], the Positive cells is recorded as 26%.

On to `NC(=O)c1csc([C@@H]2O[C@H](COP(=O)(O)OP(=O)(O)OC[C@@H]3O[C@H](n4cnc5c(N)ncnc54)[C@@H](F)[C@H]3O)[C@@H](O)[C@H]2O)n1`, for which the concentration for half-maximal inhibition (IC50) in the experiment with K562 [1] stood at 3.8 µM; in experiment [3] it was 2.6 µM. Also, the Concentration with K562 [2] amounted to 13 µM; in experiment [5], 10.4. Also, the Positive cells with K562 [6] was 56%.

Turning to `NC(=O)c1csc([C@@H]2O[C@H](COP(=O)(O)C(F)(F)P(=O)(O)OC[C@@H]3O[C@H](n4cnc5c(N)ncnc54)[C@@H](O)[C@H]3O)[C@@H](O)[C@H]2O)n1`, the figures for the half-inhibitory concentration (IC50) (with K562 [1]; in experiment [3]) were 11 µM and 0.3 µM, respectively. Also, the Concentration in the experiment with K562 [2] worked out at 14 µM; in experiment [5] it was 3.4. In the experiment on K562 [6], the Positive cells is 48%.

For the compound `NC(=O)c1cccc([C@@H]2O[C@H](COP(=O)(O)CP(=O)(O)OC[C@@H]3O[C@H](n4cnc5c(N)ncnc54)[C@H](F)[C@H]3O)[C@@H](O)[C@H]2O)c1`, the figures for the Concentration (in the experiment with K562 [2]; in experiment [5]) were 75 µM and 0.1, respectively. Also, the figures for the concentration for half-maximal inhibition (IC50) entry (with K562 [7]; in experiment [3]) were “Not Active” and 175 µM, respectively. The Positive cells with K562 [6] is listed as 9%.

Consider `NC(=O)c1csc([C@@H]2O[C@H](CO)[C@@H](O)[C@H]2O)n1` [TIAZOFURIN], for which, in the experiment with K562 [1], the IC50 amounted to 3 µM. Besides, the Concentration with K562 [2] came out at 15 µM. The Positive cells in the experiment with K562 [6] is 80%.

For `NC(=O)c1csc([C@@H]2O[C@H](COP(=O)(O)CP(=O)(O)OC[C@@H]3O[C@H](n4cnc5c(N)ncnc54)[C@H](F)[C@H]3O)[C@@H](O)[C@H]2O)n1`, the results for the 50% inhibitory concentration (IC50) (in the experiment with K562 [1]; in experiment [3]) were 70 µM and 6 µM, respectively. The Concentration with K562 [2] worked out at 14 µM; in experiment [5] it was 0.7. Moreover, in the experiment on K562 [6], the Positive cells was 9.5%.

`NC(=O)c1csc([C@@H]2O[C@H](COP(=O)(O)CP(=O)(O)OC[C@@H]3O[C@H](n4cnc5c(N)ncnc54)[C@@H](O)[C@H]3O)[C@@H](O)[C@H]2O)n1`: the 50% inhibitory concentration (IC50) with K562 [1] stood at 18 µM; in experiment [3], 0.11 µM. The compound also returned a Concentration in the experiment with K562 [2] of 14.3 µM. The Positive cells in the experiment on K562 [6] is on record as 35%.

As for `NC(=O)c1csc([C@@H]2O[C@H](COP(=O)(O)C(F)(F)P(=O)(O)OC[C@@H]3O[C@H](n4cnc5c(N)ncnc54)[C@H](F)[C@H]3O)[C@@H](O)[C@H]2O)n1`, the IC50 stood at 13 µM with K562 [1] and 0.8 µM in experiment [3]. Also, the Concentration with K562 [2] turned out to be 13 µM; in experiment [5], 3.1. Besides, the Positive cells with K562 [6] was 40%.
